Measured values published in ChEMBL document CHEMBL3751842, “Novel triazolothiadiazines act as potent anticancer agents in liver cancer cells through Akt and ASK-1 proteins” (Bioorg Med Chem, 2016).
Activity calls are given as the source filed them. The calls are words filed in the database; no cut-off is given here.

system: Huh-7; experiment: Induction of apoptosis in human HuH7 cells assessed as horseshoe nuclear structure at 10 uM after 48 hrs by Hoechst 33258 staining-based immunofluorescence microscopy; type: functional, cell-based; details: not given
Procedure, shortened: (§1)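 Cells on coverslips were incubated overnight, then treated with 10 µM compound or DMSO for 48 h. They were washed in ice-cold PBS, fixed in cold methanol for 10 min, and stained with 1 µg/mL Hoechst 33258 for 5 min in the dark. Nuclei were examined by fluorescence microscopy with a 40x objective.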

Row | SMILES | Activity
1 | CC(c1ccc(-c2ccccc2)c(F)c1)c1nnc2n1N=C(c1ccc(Br)cc1)CS2 (centres undefined) | inactive
2 | CC(c1ccc(-c2ccccc2)c(F)c1)c1nnc2n1N=C(c1ccc([N+](=O)[O-])cc1)CS2 (centres undefined) | inactive
3 | CC(C)Cc1ccc(C(C)c2nnc3n2N=C(c2ccc(OC(F)(F)F)cc2)CS3)cc1 (centres undefined) | Active

system: MCF7; experiment: Cytotoxicity against human MCF7 cells assessed as growth inhibition after 72 hrs by sulforhodamine B assay; type: functional, cell-based; details: Homo sapiens, MCF7, 72 h; read-out: IC50
Procedure, shortened: (§2)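 Cells were grown at 37°C, 5% CO2 in DMEM with 10% FBS. They were seeded at 1000–3000 cells/well, grown 24 h, then exposed to compound at 2.5–40 µM for 72 h. Cells were fixed in 10% TCA for 1 h at 4°C, stained with 0.4% SRB in 1% acetic acid for 10 min, and the dye solubilized in 10 mM Tris. Absorbance was read at 515 nm; runs were in triplicate; IC50 was calculated, with fits of R2 0.8–1 accepted.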

Row | SMILES | IC50 [µM]
4 | CC(C)Cc1ccc(C(C)c2nnc3n2N=C(c2ccc(C(F)(F)F)cc2)CS3)cc1 (centres undefined) | 4.2
5 | COc1ccc2cc(C(C)c3nnc4n3N=C(c3ccc(C)cc3)CS4)ccc2c1 (centres undefined) | 11
6 | COc1ccc2cc(C(C)c3n[nH]c(=S)n3N)ccc2c1 (centres undefined) | 22.3
7 | CC(C)Cc1ccc(C(C)c2nnc3n2N=C(c2ccc(F)cc2)CS3)cc1 (centres undefined) | 8.9
8 | CC(c1ccc(-c2ccccc2)c(F)c1)c1nnc2n1N=C(c1ccc(Br)cc1)CS2 (centres undefined) | 7.4
9 | CC(C)Cc1ccc(C(C)c2n[nH]c(=S)n2N)cc1 (centres undefined) | 16.1
10 | COc1ccc2cc(C(C)c3nnc4n3N=C(c3ccc(OC(F)(F)F)cc3)CS4)ccc2c1 (centres undefined) | 8.8
11 | CC(c1ccc(-c2ccccc2)c(F)c1)c1nnc2n1N=C(c1ccccc1)CS2 (centres undefined) | 7.4
12 | COc1ccc2cc(C(C)c3nnc4n3N=C(c3ccc(Cl)cc3Cl)CS4)ccc2c1 (centres undefined) | 14.6
13 | COc1ccc2cc(C(C)c3nnc4n3N=C(c3ccc(C(F)(F)F)cc3)CS4)ccc2c1 (centres undefined) | 6.9
14 | Cc1ccc(C2=Nn3c(nnc3C(C)c3ccc(-c4ccccc4)c(F)c3)SC2)cc1 (centres undefined) | 5
15 | CC(c1ccc(-c2ccccc2)c(F)c1)c1nnc2n1N=C(c1ccc([N+](=O)[O-])cc1)CS2 (centres undefined) | 7.8
16 | COc1ccc2cc(C(C)c3nnc4n3N=C(c3ccccc3)CS4)ccc2c1 (centres undefined) | 11.7
17 | CC(c1ccc(-c2ccccc2)c(F)c1)c1nnc2n1N=C(c1ccc(OC(F)(F)F)cc1)CS2 (centres undefined) | 4.8
18 | CC(C)Cc1ccc(C(C)c2nnc3n2N=C(c2ccc(OC(F)(F)F)cc2)CS3)cc1 (centres undefined) | 1.1

system: not listed separately; experiment: Cytotoxicity against human Mahlavu cells assessed as growth inhibition after 72 hrs by sulforhodamine B assay; type: functional, cell-based; details: Homo sapiens, Mahlavu, 72 h; read-out: IC50; procedure, shortened: as §2

Row | SMILES | IC50 [µM]
19 | CC(c1ccc(-c2ccccc2)c(F)c1)c1nnc2n1N=C(c1ccc(Br)cc1)CS2 (centres undefined) | 6.2
20 | CC(C)Cc1ccc(C(C)c2n[nH]c(=S)n2N)cc1 (centres undefined) | 16.2
21 | CC(c1ccc(-c2ccccc2)c(F)c1)c1nnc2n1N=C(c1ccc([N+](=O)[O-])cc1)CS2 (centres undefined) | 9.4
22 | CC(C)Cc1ccc(C(C)c2nnc3n2N=C(c2ccc(OC(F)(F)F)cc2)CS3)cc1 (centres undefined) | 9.1

same assay, conditions: mahlavu

Row | SMILES | IC50
23 | COc1ccc2cc(C(C)c3n[nH]c(=S)n3N)ccc2c1 (centres undefined) | Not Active

system: not listed separately; experiment: Cytotoxicity against human SNU475 cells assessed as growth inhibition after 72 hrs by sulforhodamine B assay; type: functional, cell-based, SNU-475; details: Homo sapiens, SNU-475, 72 h; read-out: IC50; procedure, shortened: as §2

Row | SMILES | IC50 [µM]
24 | COc1ccc2cc(C(C)c3n[nH]c(=S)n3N)ccc2c1 (centres undefined) | 15.9
25 | CC(c1ccc(-c2ccccc2)c(F)c1)c1nnc2n1N=C(c1ccc(Br)cc1)CS2 (centres undefined) | 7
26 | CC(C)Cc1ccc(C(C)c2n[nH]c(=S)n2N)cc1 (centres undefined) | 11.7
27 | CC(c1ccc(-c2ccccc2)c(F)c1)c1nnc2n1N=C(c1ccc([N+](=O)[O-])cc1)CS2 (centres undefined) | 7.1
28 | CC(C)Cc1ccc(C(C)c2nnc3n2N=C(c2ccc(OC(F)(F)F)cc2)CS3)cc1 (centres undefined) | 6.8

system: Huh-7; experiment: Cytotoxicity against human HuH7 cells assessed as cell impedance at IC25 to IC100 measured every 30 mins for 72 hrs by RT-CES assay; type: functional, cell-based; details: TDE = time-dependent effect
Procedure, shortened: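 Huh7 cells were seeded at 1000–5000 cells/well on electrode plates. […] Impedance was read as cell index every 10 min for the first 24 h, then every 30 min, over 72 h. Data were normalized to DMSO; inhibition (%) = [1 − (CI treated/CI DMSO)] × 100. Each experiment was run at least three times.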

Row | SMILES | Activity
29 | CC(c1ccc(-c2ccccc2)c(F)c1)c1nnc2n1N=C(c1ccc(Br)cc1)CS2 (centres undefined) | tde
30 | CC(c1ccc(-c2ccccc2)c(F)c1)c1nnc2n1N=C(c1ccc([N+](=O)[O-])cc1)CS2 (centres undefined) | tde
31 | CC(C)Cc1ccc(C(C)c2nnc3n2N=C(c2ccc(OC(F)(F)F)cc2)CS3)cc1 (centres undefined) | tde

system: HepG2; experiment: Cytotoxicity against human HepG2 cells assessed as growth inhibition after 72 hrs by sulforhodamine B assay; type: functional, cell-based; details: Homo sapiens, HepG2, 72 h; read-out: IC50; procedure, shortened: as §2

Row | SMILES | IC50 [µM]
32 | COc1ccc2cc(C(C)c3n[nH]c(=S)n3N)ccc2c1 (centres undefined) | 40
33 | CC(c1ccc(-c2ccccc2)c(F)c1)c1nnc2n1N=C(c1ccc(Br)cc1)CS2 (centres undefined) | 3.7
34 | CC(c1ccc(-c2ccccc2)c(F)c1)c1nnc2n1N=C(c1ccc([N+](=O)[O-])cc1)CS2 (centres undefined) | 4.3
35 | CC(C)Cc1ccc(C(C)c2nnc3n2N=C(c2ccc(OC(F)(F)F)cc2)CS3)cc1 (centres undefined) | 9.7

same assay, conditions: hepg2

Row | SMILES | IC50
36 | CC(C)Cc1ccc(C(C)c2n[nH]c(=S)n2N)cc1 (centres undefined) | Not Active

system: not listed separately; experiment: Cytotoxicity against human Hep3B cells assessed as growth inhibition after 72 hrs by sulforhodamine B assay; type: functional, cell-based, Hep 3B2; details: Homo sapiens, Hep3B, 72 h; read-out: IC50; procedure, shortened: as §2

Row | SMILES | IC50 [µM]
37 | COc1ccc2cc(C(C)c3n[nH]c(=S)n3N)ccc2c1 (centres undefined) | 1.9
38 | CC(c1ccc(-c2ccccc2)c(F)c1)c1nnc2n1N=C(c1ccc(Br)cc1)CS2 (centres undefined) | 1.5
39 | CC(C)Cc1ccc(C(C)c2n[nH]c(=S)n2N)cc1 (centres undefined) | 13.1
40 | CC(c1ccc(-c2ccccc2)c(F)c1)c1nnc2n1N=C(c1ccc([N+](=O)[O-])cc1)CS2 (centres undefined) | 2.9
41 | CC(C)Cc1ccc(C(C)c2nnc3n2N=C(c2ccc(OC(F)(F)F)cc2)CS3)cc1 (centres undefined) | 6.4

system: not listed separately; experiment: Cytotoxicity against human HCT116 cells assessed as growth inhibition after 72 hrs by sulforhodamine B assay; type: functional, cell-based, HCT-116; details: Homo sapiens, HCT-116, 72 h; read-out: IC50; procedure, shortened: as §2

Row | SMILES | IC50 [µM]
42 | CC(C)Cc1ccc(C(C)c2nnc3n2N=C(c2ccc(C(F)(F)F)cc2)CS3)cc1 (centres undefined) | 6.5
43 | COc1ccc2cc(C(C)c3nnc4n3N=C(c3ccc(C)cc3)CS4)ccc2c1 (centres undefined) | 10.2
44 | COc1ccc2cc(C(C)c3n[nH]c(=S)n3N)ccc2c1 (centres undefined) | 20.2
45 | CC(C)Cc1ccc(C(C)c2nnc3n2N=C(c2ccc(F)cc2)CS3)cc1 (centres undefined) | 12.4
46 | CC(c1ccc(-c2ccccc2)c(F)c1)c1nnc2n1N=C(c1ccc(Br)cc1)CS2 (centres undefined) | 7.1
47 | CC(C)Cc1ccc(C(C)c2n[nH]c(=S)n2N)cc1 (centres undefined) | 27.4
48 | COc1ccc2cc(C(C)c3nnc4n3N=C(c3ccc(OC(F)(F)F)cc3)CS4)ccc2c1 (centres undefined) | 11.7
49 | CC(c1ccc(-c2ccccc2)c(F)c1)c1nnc2n1N=C(c1ccccc1)CS2 (centres undefined) | 9.7
50 | COc1ccc2cc(C(C)c3nnc4n3N=C(c3ccc(Cl)cc3Cl)CS4)ccc2c1 (centres undefined) | 14
51 | COc1ccc2cc(C(C)c3nnc4n3N=C(c3ccc(C(F)(F)F)cc3)CS4)ccc2c1 (centres undefined) | 10.8
52 | Cc1ccc(C2=Nn3c(nnc3C(C)c3ccc(-c4ccccc4)c(F)c3)SC2)cc1 (centres undefined) | 4.8
53 | CC(c1ccc(-c2ccccc2)c(F)c1)c1nnc2n1N=C(c1ccc([N+](=O)[O-])cc1)CS2 (centres undefined) | 7.1
54 | COc1ccc2cc(C(C)c3nnc4n3N=C(c3ccccc3)CS4)ccc2c1 (centres undefined) | 8.9
55 | CC(c1ccc(-c2ccccc2)c(F)c1)c1nnc2n1N=C(c1ccc(OC(F)(F)F)cc1)CS2 (centres undefined) | 5.4
56 | CC(C)Cc1ccc(C(C)c2nnc3n2N=C(c2ccc(OC(F)(F)F)cc2)CS3)cc1 (centres undefined) | 3

system: Huh-7; experiment: Induction of apoptosis in human HuH7 cells assessed as nuclear condensation at 10 uM after 48 hrs by Hoechst 33258 staining-based immunofluorescence microscopy; type: functional, cell-based; details: not given; procedure, shortened: as §1

Row | SMILES | Activity
57 | CC(c1ccc(-c2ccccc2)c(F)c1)c1nnc2n1N=C(c1ccc(Br)cc1)CS2 (centres undefined) | inactive
58 | CC(c1ccc(-c2ccccc2)c(F)c1)c1nnc2n1N=C(c1ccc([N+](=O)[O-])cc1)CS2 (centres undefined) | inactive
59 | CC(C)Cc1ccc(C(C)c2nnc3n2N=C(c2ccc(OC(F)(F)F)cc2)CS3)cc1 (centres undefined) | Active

system: not listed separately; experiment: Cytotoxicity against human FOCUS cells assessed as growth inhibition after 72 hrs by sulforhodamine B assay; type: functional, cell-based; details: Homo sapiens, FOCUS, 72 h; read-out: IC50; procedure, shortened: as §2

Row | SMILES | IC50 [µM]
60 | CC(c1ccc(-c2ccccc2)c(F)c1)c1nnc2n1N=C(c1ccc(Br)cc1)CS2 (centres undefined) | 8.5
61 | CC(c1ccc(-c2ccccc2)c(F)c1)c1nnc2n1N=C(c1ccc([N+](=O)[O-])cc1)CS2 (centres undefined) | 3.5
62 | CC(C)Cc1ccc(C(C)c2nnc3n2N=C(c2ccc(OC(F)(F)F)cc2)CS3)cc1 (centres undefined) | 8.8

same assay, conditions: focus

Row | SMILES | IC50
63 | COc1ccc2cc(C(C)c3n[nH]c(=S)n3N)ccc2c1 (centres undefined) | Not Active
64 | CC(C)Cc1ccc(C(C)c2n[nH]c(=S)n2N)cc1 (centres undefined) | Not Active

system: not listed separately; experiment: Cytotoxicity against human HuH7 cells assessed as growth inhibition after 72 hrs by sulforhodamine B assay; type: functional, cell-based, Huh-7; details: Homo sapiens, Huh-7, 72 h; read-out: IC50; procedure, shortened: as §2

Row | SMILES | IC50 [µM]
65 | CC(C)Cc1ccc(C(C)c2nnc3n2N=C(c2ccc(C(F)(F)F)cc2)CS3)cc1 (centres undefined) | 8.4
66 | COc1ccc2cc(C(C)c3nnc4n3N=C(c3ccc(C)cc3)CS4)ccc2c1 (centres undefined) | 8.2
67 | COc1ccc2cc(C(C)c3n[nH]c(=S)n3N)ccc2c1 (centres undefined) | 40.8
68 | CC(C)Cc1ccc(C(C)c2nnc3n2N=C(c2ccc(F)cc2)CS3)cc1 (centres undefined) | 7.8
69 | CC(c1ccc(-c2ccccc2)c(F)c1)c1nnc2n1N=C(c1ccc(Br)cc1)CS2 (centres undefined) | 5
70 | CC(C)Cc1ccc(C(C)c2n[nH]c(=S)n2N)cc1 (centres undefined) | 23
71 | COc1ccc2cc(C(C)c3nnc4n3N=C(c3ccc(OC(F)(F)F)cc3)CS4)ccc2c1 (centres undefined) | 16
72 | CC(c1ccc(-c2ccccc2)c(F)c1)c1nnc2n1N=C(c1ccccc1)CS2 (centres undefined) | 6.7
73 | COc1ccc2cc(C(C)c3nnc4n3N=C(c3ccc(Cl)cc3Cl)CS4)ccc2c1 (centres undefined) | 10.7
74 | COc1ccc2cc(C(C)c3nnc4n3N=C(c3ccc(C(F)(F)F)cc3)CS4)ccc2c1 (centres undefined) | 14.8
75 | Cc1ccc(C2=Nn3c(nnc3C(C)c3ccc(-c4ccccc4)c(F)c3)SC2)cc1 (centres undefined) | 7.2
76 | CC(c1ccc(-c2ccccc2)c(F)c1)c1nnc2n1N=C(c1ccc([N+](=O)[O-])cc1)CS2 (centres undefined) | 4.3
77 | COc1ccc2cc(C(C)c3nnc4n3N=C(c3ccccc3)CS4)ccc2c1 (centres undefined) | 5.7
78 | CC(c1ccc(-c2ccccc2)c(F)c1)c1nnc2n1N=C(c1ccc(OC(F)(F)F)cc1)CS2 (centres undefined) | 8.4
79 | CC(C)Cc1ccc(C(C)c2nnc3n2N=C(c2ccc(OC(F)(F)F)cc2)CS3)cc1 (centres undefined) | 3.6
